From PubChem BioAssay
Shown are actives, neighbours in structure and some others; about 3.7% of the full set was active somewhere.
proCasp7 act: activates human procaspase-7, counter-screen for procaspase-3 activators; actives 0.093% (n = 330,000); activation, % at 8.5 µM; recombinant procaspase-7, Ac-DEVD-pNA absorbance 405 nm; D23A/D198A/D206A triple mutant, cannot self-cleave; scale: DMSO 0, 5 µM enzyme 100;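 active = percent activation above the screen-wide mean plus 3 SD, cut at about 25% in these data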
Target sequence (P55210 whole entry D23A/D198A/D206A): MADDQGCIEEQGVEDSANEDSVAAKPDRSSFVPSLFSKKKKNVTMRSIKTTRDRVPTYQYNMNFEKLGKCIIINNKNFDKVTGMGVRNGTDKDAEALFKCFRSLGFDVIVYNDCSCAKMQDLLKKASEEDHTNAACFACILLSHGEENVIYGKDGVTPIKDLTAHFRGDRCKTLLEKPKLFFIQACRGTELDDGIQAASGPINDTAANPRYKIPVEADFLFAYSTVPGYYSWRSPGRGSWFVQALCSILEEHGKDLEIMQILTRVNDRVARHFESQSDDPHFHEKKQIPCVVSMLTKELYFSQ
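signal = Epi-absorbance of released pNA at 405 nm, two timepoints | assay system = Uncleavable procaspase-7 mutant enzyme | reagent = Ac-DEVD-pNA substrate, 400 µM as added | times = 1 h enzyme–compound preincubation and 2 h substrate reaction, both 25 °C | benchmarks = low DMSO alone, high DMSO plus 5 µM PC-7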
GRIN3A LBD mod: modulates the human NR3A ligand-binding domain. actives 2.5% (n = 340,000). NR3A LBD differential scanning fluorimetry, Tm shift; 0% = protein alone, 100% = glycine-bound protein. Tm shift relative to glycine control, % at 25 µM. AID 1259313;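 active = melting temperature shift of at least 10% of the positive control shift, at one fixed dose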
aDG glyco up: alpha-DG glycosylation activation; actives 0.22% (n = 360,000); AID 624168; Pro5-aDG cells, alpha-DG glycosylation AlphaScreen (IIH6); 0% Pro5, 100% B10-LARGE cell signal; activation, % at 10 µM;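 active = activation of at least 8% versus controls, or a plate z-score of at least 8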;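 also: Pro5 are CHO cells carrying HIG-tagged alpha-DG that lacks glycosylation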
MPTP block: inhibitors of mitochondrial permeability transition pore | isolated mouse mitochondria, Ca2+ swelling absorbance, 30 min | inhibition, % at 10 µM | actives 1.4% (n = 360,000);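 active = inhibition of 50% or more, scaled per plate between neutral and stimulator controls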;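 also: 0% = DMSO wells given calcium and 100% = 1 mM EGTA wells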
procasp3 activ: procaspase-3 (human) activation. P42574. recombinant procaspase-3 D3A, Ac-DEVD-pNA absorbance 405 nm. activation, % at 8.5 µM. actives 0.11% (n = 330,000);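 active = activation above the mean of all tested compounds plus 3 SD, cut at about 21% in these data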;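 also: 0% = DMSO alone and 100% = DMSO wells spiked with extra 5 µM PC-3 D3A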
Target sequence (P42574 whole entry D9A/D28A/D175A): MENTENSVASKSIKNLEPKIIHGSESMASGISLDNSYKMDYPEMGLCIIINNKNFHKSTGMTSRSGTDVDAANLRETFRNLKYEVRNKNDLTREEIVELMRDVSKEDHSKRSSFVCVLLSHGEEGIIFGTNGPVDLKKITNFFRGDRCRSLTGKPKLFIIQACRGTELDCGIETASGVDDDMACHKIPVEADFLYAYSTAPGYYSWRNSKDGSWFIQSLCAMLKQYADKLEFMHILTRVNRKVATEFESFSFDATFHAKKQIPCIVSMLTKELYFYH
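Test system: Procaspase-3 D3A mutant; medium: Zinc-free HEPES/NaCl buffer with 0.01% Triton X-100 at pH 7.4; reagent: DEVD-pNA substrate; doses: one concentration, 8.5 µM nominal, 0.8% DMSO; times: 1 h preincubation plus 2 h reaction at 25 °C; signal: Epi-absorbance at 405 nm of released p-nitroaniline, 0 and 120 min; replicates: singlicate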
Rh123 counter: membrane potential counter-screen of mitochondrial pore inhibitors; shares compounds with MPTP block; isolated mitochondria, Rhodamine 123 fluorescence; inhibition, % at 10 µM; actives 78% (n = 5,000); in the data active = inhibition above about 22%;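 also: 0% = DMSO vehicle and 100% = positive control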
MPTP abs DR: MPTP inhibition, dose response swelling confirmation. AID 651561. actives 58% (n = 780). IC50, µM. shares compounds with MPTP block. isolated mitochondria swelling, absorbance; in the data active = IC50 below about 20 µM
MPTP cs DR: active in counter-screen for permeability transition pore inhibitors | shares compounds with MPTP block | isolated mitochondria counterscreen, fluorescence read-out | IC50, µM | actives 49% (n = 780); in the data active = IC50 below about 80 µM
* = called active by the depositor; i = inactive; nt = not tested or not shown.

SMILES | proCasp7 act | GRIN3A LBD mod | aDG glyco up | MPTP block | procasp3 activ | Rh123 counter | others
CC(Oc1ccc(Br)cc1Cl)C(=O)Nc1ccncc1 (configuration not stated) | 6 | -1 | 1 | 77* | 0 | 80*
CC(C)(C)C(=O)Cn1c(=N)n(Cc2ccccc2Cl)c2ccccc21 | -3 | -1 | 0 | 56* | 2 | -3 | MPTP abs DR=11*;MPTP cs DR=55*
CC(C)CC(=O)NC(=S)Nc1ccc(N2CCN(C(=O)c3cccs3)CC2)cc1 | -10 | 1 | 0 | 93* | -4 | 64*
COc1cccc(C(=O)NNC2=C(C(=O)C(F)(F)F)CCC2)c1 | 4 | 1 | 0 | 63* | -5 | 45*
CC(=Nc1ccccc1)C1=C(O)C(Cc2cccc(F)c2)NC1=O (configuration not stated) | nt | nt | 0 | -1 | nt | nt
COc1ccc(C(=O)N2CCC(C)(C(=O)O)C2)cc1OC (configuration not stated) | nt | nt | 0 | 0 | nt | nt
Cc1ccccc1OCC(=O)Nc1ccccc1N1CCOCC1 | 4 | 0 | 0 | 0 | 1 | nt
COc1ccc(CC(=O)NNC(=S)Nc2ccccc2)cc1Cl | -12 | -12 | 1 | -2 | -3 | nt
C=CC[C@H](CC(=O)N[C@H](CO)Cc1ccccc1)C(=O)N[C@H](COC(=O)[C@H](CC=C)CC(=O)OC(C)(C)C)Cc1c[nH]c2ccccc12 | -3 | -8 | 2 | -1 | 1 | nt
Cc1cc(Nc2cccc(F)c2)nc(NCc2ccccc2)n1 | 0 | -11 | 1 | 92* | -3 | 73*
C=CCN=c1scc(-c2ccc3c(c2)NC(=O)CO3)n1/N=C(\C)c1ccccn1 | nt | -12 | 1 | 95* | nt | 62*
Cc1ccc(NC(=O)Cn2c(/C=C/c3ccccc3)nc3ccccc32)cc1C | 1 | 7 | 0 | 63* | -2 | 60*
S=C(NCCC(c1ccccc1)c1ccccc1)Nc1ccc(Cl)cc1 | -8 | 15* | 0 | 93* | 2 | 75*
CC(=O)C1=CCC(c2ccccc2)N(S(C)(=O)=O)C1 (configuration not stated) | nt | nt | 3 | 0 | nt | nt
c1ccc(CCNc2ncnc3ccccc23)cc1 | 0 | 1 | 8.7* | 96* | 1 | 103*
Cc1ccccc1C(=O)Nc1ccc(S(=O)(=O)N2CC(C)OC(C)C2)cc1 (configuration not stated) | -7 | 1 | 0 | 0 | 10 | nt
CC1CCc2c(sc(NC(=O)CSc3ncn[nH]3)c2C#N)C1 (configuration not stated) | 4 | -5 | 0 | 52* | 2 | 26*
N#CC(=C1C=C(Br)C(=NO)C=C1Cl)c1ccc(Cl)cc1 | nt | nt | 0 | 83* | nt | 85*
O=C(C(=O)N1CCN(c2ccncc2)CC1)c1cccc(Br)c1 | nt | nt | 0 | 0 | nt | nt
Cc1nc2ccccc2nc1SCC(=O)c1ccccc1 | -13 | 1 | 1 | 75* | -14 | 71*
C[C@@H]1CN([C@@H](C)CO)C(=O)CCCn2nncc2CO[C@@H]1CN(C)S(=O)(=O)c1ccc(Oc2ccccc2)cc1 | nt | nt | 0 | 0 | nt | nt
CSCCNC(=O)C1(C)CCN1C(=O)C/C=C/c1ccccc1 (configuration not stated) | nt | nt | 0 | 0 | nt | nt
CC1(C)C(=O)Nc2ccccc2N1C(=O)CSc1nc(-c2ccccc2)cs1 | 1 | -2 | 2 | 98* | 5 | 70*
O=S(=O)(Nc1ncnc2sc3c(c12)CCC3)c1cc(F)ccc1F | -1 | -2 | 0 | 3 | 0 | nt
CSCCC(NC(=O)c1ccccc1Br)C(=O)NNC(=O)C1COc2ccccc2O1 (configuration not stated) | nt | -2 | 0 | -1 | nt | nt
SMILES | proCasp7 act | GRIN3A LBD mod | aDG glyco up | MPTP block | procasp3 activ | Rh123 counter | others
CN(C)S(=O)(=O)c1ccc(NC(=O)CSc2ncnc3ccccc23)cc1 | -8 | -9 | 0 | 1 | 2 | nt
COc1ccc(CNC(=O)CN2C(=O)COc3ccc(S(=O)(=O)N4CCOCC4)cc32)cc1 | -8 | -1 | 0 | -1 | 1 | nt
COc1ccc(CN2C[C@@H](CO)O[C@@H](n3cnc4c(NCc5cc(OC)c(OC)c(OC)c5)ncnc43)C2)cc1 | nt | nt | 0 | 0 | nt | nt
COCC(C)n1c(C)cc(C(=O)CSc2nc3ccccc3c(=O)[nH]2)c1C (configuration not stated) | 7 | 1 | 1 | 76* | -7 | 35*
NC(Cc1ccc(Cl)cc1)c1csc(Nc2ccc(C(=O)NCCCO)cn2)n1 (configuration not stated) | nt | nt | 0 | -2 | nt | nt
CC(C)(C)c1cc(CCC(=O)NNC(=S)NC(=O)c2ccccc2)cc(C(C)(C)C)c1O | -18 | -5 | 2 | 80* | -5 | 13
COc1ccc(C/C(N)=N/n2cnnc2)cc1 | 6 | 1 | 0 | 0 | 13 | nt
O=C1NC(=O)C(=Cc2ccc(Cl)cc2Cl)S1 | nt | -8 | 0 | 81* | nt | 94*
NC(=O)c1nnn(Cc2cc(Cl)c(C(=O)c3ccc(Cl)cc3)c(Cl)c2)c1N | nt | nt | 1 | 73* | nt | 91*
CC(C)(CNC(=S)NCCc1ccccc1)CNC(=S)NCCc1ccccc1 | nt | 14* | 2 | 80* | nt | 85*
CCCCC(=O)N(C)c1c(CC)nc2c(OCC(=O)C(C)(C)C)cccn12 | nt | nt | 0 | -1 | nt | nt
O=C(Nc1ccccc1Cc1ccccc1)c1ccccc1NS(=O)(=O)c1ccc(Cl)s1 | 0 | 34* | 1 | 64* | 8 | 51*
N/C(=N\OC(=O)c1ccc(Br)cc1)c1ccccc1 | -4 | -5 | 0 | 0 | 5 | nt
CCOC(=O)c1sc(NC(=O)CSc2ncccn2)nc1C | 6 | 2 | 0 | 0 | -3 | nt
Clc1ccc(-c2nc3ccccc3nc2-c2ccccc2)cc1 | 3 | 6 | 0 | 55* | 1 | -6 | MPTP abs DR=19*;MPTP cs DR=>80
Cc1cc(C(=O)CSc2nnc(-c3ccc4c(c3)OCO4)o2)c(C)n1-c1ccc(F)cc1 | -1 | -2 | 0 | 94* | 7 | 42*
CCc1nc2c(OCc3ccc(C(F)(F)F)cc3)cccn2c1N(C)C(=O)C(C)C | nt | nt | 1 | 1 | nt | nt
OC(c1cccc(OCc2ccccc2)c1)c1nnc(-c2ccccc2)o1 (configuration not stated) | 1 | -24 | 3 | 104* | 16 | 96*
CC(=O)N(C)c1ccc(NC(=O)Nc2ccc(Cl)cc2)cc1 | 0 | 0 | 0 | 56* | -12 | 78*
COc1ccc(C=C2SC(=S)NC2=O)cc1 | nt | -1 | 0 | 18 | nt | nt
N#CC(/C(=N/S(=O)(=O)c1cccs1)c1ccccc1)c1nc2ccccc2[nH]1 (configuration not stated) | 6 | -1 | 0 | 66* | -4 | 72*
